Source: PubChem BioAssay (Broad Institute)
T cruzi intra: intracellular Trypanosoma cruzi inhibition. AID 651903. 4.9% of 22,000 active. activity score (inhibition), % at 5.01 µM. intracellular Trypanosoma cruzi in host cells, plate reader; in the data active means activity score above about 55%;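 further: parasites and compound incubated about four days before reading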
YB-1 expression: YB-1 expression inhibition. U2OS, qRT-PCR YB-1 vs CDIP delta delta Cp, 16 h; hits give high values; zero = DMSO, each unit about twofold. delta delta Cp (YB-1 minus CDIP) (concentration not given with the values). 0.37% of 30,000 active. AID 434959;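 active means delta delta Cp rounded down to an integer at or above 3, about 3 SD of DMSO wells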;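 further: higher means less YB-1 transcript or more CDIP transcript relative to DMSO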
INS-1E rescue: preserves ATP levels in cytokine-treated INS-1E cells. INS-1E cytokine-induced death, ATP luminescence, 48 h; normalised: neutral wells 0, positive control 100. protection from cytokine-induced ATP loss, % at 10 µM. 0.1% of 20,000 active. AID 488910;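 active means mean replicate protection from cytokine-induced ATP loss at least 50% and at least 75% of replicates each reaching 50%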
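Material: INS-1E rat cells; Quantity: 8000 cells/well; Buffer or medium: phenol-red-free RPMI with 5% fetal bovine serum; Probe or stimulus: cytokine cocktail of IFN-γ, TNF-α and IL-1β; Compound dosing: single test concentration per compound, delivered by pin transfer; Incubation: 48 h co-treatment, 10 min post-lysis read; Signal: CellTiter-Glo luminescence.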
Large screens that a line does not name were inactive. Only a selection was taken, and hits are over-represented in it overall.

CC1=CC(O)C2/C=C/CCC3OC3(C)C(O)CC(=O)C23C(=O)NC(CC(C)C)C13 (stereo not drawn)	none (no result: T cruzi intra, INS-1E rescue)
COc1ccc(NC(=O)Nc2cccc3c2O[C@H](CN(C)Cc2ccc(C(F)(F)F)cc2)[C@@H](C)CN([C@H](C)CO)C3=O)cc1	none
C[C@@H]1CCCCO[C@@H](CN(C)Cc2ccc(C(F)(F)F)cc2)[C@@H](C)CN([C@H](C)CO)C(=O)c2cc(NC(=O)c3ccccc3)ccc2O1	T cruzi intra 63.3
COc1ccc(NC(=O)Nc2ccc3c(c2)C(=O)N([C@H](C)CO)C[C@H](C)[C@H](CN(C)S(=O)(=O)c2ccc(OC)cc2)OCCCC[C@@H](C)O3)cc1	none
C[C@H]1CN([C@@H](C)CO)C(=O)c2cccc(NC(=O)Nc3ccc(C(F)(F)F)cc3)c2O[C@H]1CN(C)Cc1ccc2c(c1)OCO2	T cruzi intra 85
COc1ccc(S(=O)(=O)N(C)C[C@@H]2OCCCC[C@@H](C)Oc3ccc(NC(=O)Nc4ccc(C(F)(F)F)cc4)cc3C(=O)N([C@H](C)CO)C[C@@H]2C)cc1	T cruzi intra 64.6
C[C@H]1CN([C@@H](C)CO)C(=O)c2cccc(NC(=O)Nc3ccc4c(c3)OCO4)c2O[C@H]1CN(C)Cc1ccc(C(F)(F)F)cc1	none
C[C@@H]1CN([C@@H](C)CO)C(=O)Cc2cc(NS(=O)(=O)c3cccs3)ccc2O[C@@H]1CN(C)Cc1ccc(C(=O)Nc2ccccc2N)cc1	T cruzi intra 62
CCn1c(=NC(=O)c2ccc(S(=O)(=O)N(C)C)cc2)sc2ccccc21	none (no result: T cruzi intra, INS-1E rescue)
COC(=O)CCCCCCC(=O)N/N=C/c1ccc(-c2cccc(Cl)c2)o1	none
C[C@H](CO)N1C[C@H](C)[C@H](CN(C)Cc2ccc(C(=O)Nc3ccccc3N)cc2)Oc2ccc(NS(=O)(=O)c3cccs3)cc2C1=O	T cruzi intra 65
C[C@@H]1CCCCO[C@@H](CN(C)S(=O)(=O)c2ccccc2)[C@@H](C)CN([C@H](C)CO)C(=O)c2cc(NC(=O)Nc3ccc(C(F)(F)F)cc3)ccc2O1	T cruzi intra 68.6
C/C=C/[C@H](CC(=O)N(CCO)Cc1ccccc1)[Si](C)(C)c1ccc(OC)cc1	none (no result: T cruzi intra, INS-1E rescue)
COc1ccc(S(=O)(=O)N(C)C[C@H]2Oc3ccc(NC(=O)Nc4cccc5ccccc45)cc3C(=O)N([C@@H](C)CO)C[C@@H]2C)cc1	none
COc1ccc(S(=O)(=O)N(C)C[C@H]2Oc3c(NC(=O)Nc4ccc(C(F)(F)F)cc4)cccc3C(=O)N([C@@H](C)CO)C[C@H]2C)cc1	T cruzi intra 67.1
C[C@H]1CN([C@@H](C)CO)C(=O)Cc2cc(NC(=O)c3ccncc3)ccc2O[C@H]1CN(C)Cc1ccc(C(=O)Nc2ccccc2N)cc1	none
C[C@@H]1CCCCO[C@@H](CN(C)Cc2ccc(C(=O)Nc3ccccc3N)cc2)[C@@H](C)CN([C@H](C)CO)C(=O)c2cc(NC(=O)Nc3ccc(F)cc3)ccc2O1	none
CCOC(=O)c1c(/N=C/c2ccccc2O)sc(C)c1C	none (no result: T cruzi intra, INS-1E rescue)
O=C(c1cccs1)N1c2ccccc2Sc2ccccc21	none (no result: T cruzi intra, INS-1E rescue)
C[C@H](CO)N1C[C@H](C)[C@H](CN(C)Cc2ccccc2)Oc2c(NC(=O)c3ccc(-c4nccs4)cc3)cccc2C1=O	none
COc1ccc(NC(=O)Nc2ccc3c(c2)C(=O)N([C@H](C)CO)C[C@H](C)[C@@H](CN(C)Cc2ccc(C(F)(F)F)cc2)OCCCC[C@@H](C)O3)cc1	T cruzi intra 63.2
C[C@@H]1CN([C@@H](C)CO)C(=O)Cc2cc(NC(=O)Cc3ccccc3)ccc2O[C@@H]1CN(C)Cc1ccc(C(=O)Nc2ccccc2N)cc1	T cruzi intra 76.8
COc1ccc(NC(=O)Nc2cccc3c2O[C@H](CN(C)Cc2ccccc2)[C@@H](C)CN([C@@H](C)CO)C3=O)cc1	YB-1 expression 3.6
COc1ccc(/C=N/NC(=O)c2cccc(C(=O)NO)c2)cc1Br	none
Cc1ccc(S(=O)(=O)N(C)C[C@H]2OCCCC[C@@H](C)Oc3ccc(NC(=O)Nc4ccc(C(F)(F)F)cc4)cc3C(=O)N([C@H](C)CO)C[C@@H]2C)cc1	T cruzi intra 64.1
COc1ccc(CN(C)C[C@@H]2Oc3c(NC(=O)Nc4ccc(C(F)(F)F)cc4)cccc3C(=O)N([C@H](C)CO)C[C@H]2C)cc1	T cruzi intra 79
C[C@@H]1CN([C@@H](C)CO)C(=O)c2cccc(NC(=O)C3CCCCC3)c2O[C@@H]1CN(C)Cc1ccc(Oc2ccccc2)cc1	none
C[C@@H]1CCCCO[C@@H](CN(C)Cc2ccccc2)[C@@H](C)CN([C@H](C)CO)C(=O)c2cc(NC(=O)Nc3ccc(C(F)(F)F)cc3)ccc2O1	T cruzi intra 71.4
C/C=C(\C)C(=O)O[C@H]1[C@H](OC(C)=O)[C@@]2(CO)C(CC1(C)C)C1=CCC3[C@@]4(C)CC[C@H](O[C@@H]5O[C@H](C(=O)O)[C@@H](O)[C@H](O[C@@H]6O[C@H](CO)[C@H](O)[C@H](O)[C@H]6O[C@@H]6O[C@@H](C)[C@H](O)[C@@H](O)[C@H]6O)[C@H]5O[C@@H]5O[C@H](CO)[C@@H](O)[C@H](O)[C@H]5O)C(C)(C)C4CC[C@@]3(C)[C@]1(C)C[C@H]2O (stereo partly drawn)	none (no result: T cruzi intra, INS-1E rescue)
CC1=C(CCC2=CC(=O)OC2O)[C@@]2(C)CCC[C@]3(C)C(=O)OC(C1=O)[C@@H]32 (stereo partly drawn)	none (no result: T cruzi intra, INS-1E rescue)
C[C@@H]1CN([C@@H](C)CO)C(=O)Cc2cc(NC(=O)Nc3ccc(C(F)(F)F)cc3)ccc2O[C@@H]1CN(C)Cc1ccc(C(=O)O)cc1	none
C[C@H]1CN([C@@H](C)CO)C(=O)c2cccc(NC(=O)c3ccc(-c4nccs4)cc3)c2O[C@@H]1CN(C)Cc1ccc(Oc2ccccc2)cc1	none
COC(=O)[C@@]1(Cc2ccccc2CN=[N+]=[N-])N=C(c2ccc(OCCCO)cc2)O[C@H]1c1ccccc1CN=[N+]=[N-]	none (no result: T cruzi intra, INS-1E rescue)
C[C@H](CO)N1C[C@H](C)[C@@H](CN(C)Cc2ccc(Oc3ccccc3)cc2)Oc2ccc(NC(=O)Nc3ccc(C(F)(F)F)cc3)cc2C1=O	none
